Assay outcomes: PubChem, several laboratories
PfGluPho inh: PfG6PD (Plasmodium falciparum) enzyme inhibition; PfGluPho enzyme, NADPH resazurin-diaphorase fluorescence; inhibition, % at 20 µM; 350,000 tested, 0.78% active;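 active = inhibition reaching at least a set limit at 20 µM in the primary screen, cut at about 59% in these data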;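 also: 0% = DMSO wells with substrate and 100% = DMSO wells lacking glucose-6-phosphate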
MC4R ag barr: agonists of human melanocortin 4 receptor (MC4R) beta-arrestin; U2OS MC4R beta-arrestin complementation, luminescence; percent of melanotan II response, DMSO zero; 360,000 tested, 0.98% active; activation, % at 8.9 µM;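 active = activation above a per-plate cutoff, the mean activation of sample wells on that plate plus 3 SD, cut at about 8% in these data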
ABHD5 PLIN5 PPI: blocks binding of human ABHD5 to perilipin-5. Q00G26+Q8WTS1. Split G. princeps luciferase complementation, luminescence, 4 h. inhibition, % at 4 µM. 360,000 tested, 0.78% active. AID 602281;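 active = inhibition above the mean inhibition across every tested compound plus 3 SD, cut at about 22% in these data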;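 also: 0% = DMSO only wells and the 100% control is not disclosed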
Beta2AR agonist: agonists of human beta-2 adrenergic receptor inducing internalization | P07550 | Am2.2-beta2AR cells, FAP receptor internalization, flow cytometry | response, % (no concentration beside the values) | 340,000 tested, 0.43% active;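 active = response above a set limit, near 3 SD of response in nonfluorescent compounds, cut at about 42% in these data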
MC4R antagonist: antagonists of human melanocortin 4 receptor (MC4R). MC4R-expressing cells, MTII-stimulated cAMP, LANCE TR-FRET. inhibition, % at 6.5 µM. 360,000 tested, 0.48% active. AID 540295;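 active = inhibition above its plate's cutoff, the mean of tested wells on that plate plus 3 SD, cut at about 29% in these data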;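 also: 0% = Melanotan II alone and 100% = Melanotan II plus saturating MCL0020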
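Material – human MC4R-expressing U2OS cells · Repeats – no replicates · Detection – TR-FRET with Eu-cAMP and labeled anti-cAMP, 671 nm · Times – compound 30 min, challenge 1 h, detection 1 h · Compound – single nominal compound dose of 6.5 µM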
ABHD5-PLIN5 conf: confirmation of human ABHD5-PLIN5 interaction inhibitors. shares compounds with ABHD5 PLIN5 PPI. biochemical ABHD5-PLIN5 interaction, luminescence. inhibition, % at 4 µM. 2,200 tested, 67% active. AID 651612; in the data active = inhibition above about 23%;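 also: 0% = DMSO vehicle wells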
HNF4 split-luc: active in HNF4 split-luciferase counter-screen for ABHD5-PLIN5 inhibitors; inhibition, % at 4 µM; HNF4 dimerization, luminescence, biochemical; 2,200 tested, 77% active; shares compounds with ABHD5 PLIN5 PPI;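 active = mean inhibition across replicate wells exceeding the computed hit threshold, cut at about 13% in these data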;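 also: light from luciferase halves that rejoin when HNF4 fusion proteins dimerize; 0% = DMSO only wells and the 100% control is not given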
Active calls of the source: *; . = no result shown. Compounds with a hit are over-represented: about 3% of the library has one in this group of screens.

SMILES | PfGluPho inh | MC4R ag barr | ABHD5 PLIN5 PPI | Beta2AR agonist | MC4R antagonist | ABHD5-PLIN5 conf | HNF4 split-luc
CCn1c(SCC(=O)N/N=C/C=C/c2ccco2)nnc1-c1ccccc1 | 19 | 2 | 31* | -5 | -11 | 24* | 44*
O=C(c1ccccc1)c1ccccc1C(=O)N1CCOCC1 | 2 | 1 | 16 | 18 | -6 | . | .
O=C(c1ccccc1SCc1ccccc1)N1CCCCCC1 | 21 | 0 | -1 | 6 | 11 | . | .
O=C1/C(=C/c2ccco2)CCC1C1CCCC1 (configuration not stated) | -1 | 1 | 3 | -13 | 21 | . | .
Cc1cccc(C)c1NC(=O)C(c1ccc(-c2ccccc2)cc1)n1c(=O)c(-c2ccco2)nc2ccccc21 (configuration not stated) | . | . | 90* | . | . | 96* | 27*
CC(C(=O)Nc1ccccc1F)N1CCN(S(=O)(=O)c2ccc(C(F)(F)F)cc2)CC1 (configuration not stated) | 20 | -2 | 0 | 10 | 5 | . | .
CCOC(=O)Cc1csc(NC(=O)NC2(C(F)(F)F)Oc3ccccc3O2)n1 | 35 | 0 | 26* | -2 | 7 | 62* | 91*
Cc1ccc(C2C3=C(CC(C)(C)CC3=O)N=C3c4ccccc4C(=O)C32)cc1 (configuration not stated) | 51 | -2 | 28* | -6 | -2 | 58* | 69*
CC1=NN(c2ccccc2)C(=O)/C1=C\C=C1\N(C)c2ccccc2C1(C)C | 17 | -3 | 11 | -16 | 0 | . | .
CCOC(=O)C1CCN(C(=O)CCc2nnc3ccc(NCc4ccco4)nn23)CC1 | 0 | 1 | 51* | 3 | 18 | 13 | 12
O=C(CC1SC(=O)N(c2ccccc2)C1=O)Nc1ccccc1 (configuration not stated) | 17 | -4 | -12 | 5 | 12 | . | .
CCNC(=O)C1CCCN(C(=O)c2cccc(C#N)c2)CC1 (configuration not stated) | . | -1 | 5 | . | 3 | . | .
O=C1CC(NS(=O)(=O)c2ccccc2F)CN1c1ccc2c(c1)OCCO2 (configuration not stated) | 10 | -3 | -9 | -3 | 13 | . | .
COc1ccc(C(=O)/C=C2/C(=O)Nc3ccccc32)cc1OC | -10 | -1 | 43* | -20 | -9 | 53* | 85*
O=C(Nc1cccc(C(F)(F)F)c1)/C(=C/c1ccco1)NC(=O)c1cccs1 | 0 | 4 | 30* | -1 | 2 | 10 | 11
C=CS(=O)(=O)c1sc(Cl)c(N2CCOCC2)c1[N+](=O)[O-] | 15 | -2 | 43* | 33 | 22 | 100* | 111*
CCC(=O)c1cc2c(cc1NC(=O)c1ccc(C)cc1)OCCO2 | 8 | 1 | 8 | 2 | 1 | . | .
O=[N+]([O-])/C=C/c1cn(Cc2ccc(F)cc2)c2ccccc12 | 0 | 0 | 57* | 41 | -11 | 92* | 68*
N#CC(C#N)=NNc1ccc2cn[nH]c2c1 | . | . | 48* | . | . | 55* | 58*
CCCC1=NN(C(=O)C(=O)Nc2ccc(Br)cc2)C(O)(C(F)(F)F)C1 (configuration not stated) | 11 | -3 | 23* | 2 | 0 | 37* | 42*
O=C1C=CC(=O)N1c1cccc(-c2ccccc2)c1 | 98* | -2 | 28* | 97* | 48* | 51* | 94*
O=C(CCc1nc2ccccc2c(=O)[nH]1)Nc1nnc(SCc2ccccc2)s1 | 0 | -2 | -5 | 11 | -3 | . | .
COc1ccc(OC)c(Nc2nc(C3CC3)nc3c2nnn3Cc2ccccc2)c1 | 28 | -2 | -7 | -8 | 3 | . | .
CC(C)/C=C1\CC/C(=C\c2cccnc2)C1=O | -12 | -4 | 39* | 5 | 4 | 75* | 58*
Cc1csc(CNC(=O)c2ccc(OC3CCN(CCc4ccccc4)CC3)cc2)n1 | -1 | -3 | 2 | 4 | 2 | . | .
SMILES | PfGluPho inh | MC4R ag barr | ABHD5 PLIN5 PPI | Beta2AR agonist | MC4R antagonist | ABHD5-PLIN5 conf | HNF4 split-luc
Cc1ccc(/C(O)=C2/C(=O)C(=O)OC2c2ccc(Cl)cc2)cc1 (configuration not stated) | -21 | 1 | 32* | 0 | 4 | 57* | 37*
Cc1ccc(Nc2nnc(SC(C)C(=O)NCC3CCCO3)s2)cc1 (configuration not stated) | 29 | -2 | -5 | 5 | 6 | . | .
CC[N+](CC)=N/N=C1\C=CC[N+]([O-])=C1 | . | . | 4 | . | . | . | .
Cc1cc(SCC(=O)OC/C(O)=C(\C#N)c2nc3ccccc3[nH]2)c(C)cc1Br | -10 | 1 | -3 | 7 | 8 | . | .
CCOc1cc(/C=C2/COc3ccccc3C2=O)ccc1OCC(=O)N(C)C | -8 | -4 | 25* | 13 | -1 | 71* | 67*
CN(C)CCCNC(=O)/C(=C\c1ccc(-c2ccc(Br)cc2)o1)NC(=O)c1ccccc1 | 0 | 2 | 24* | 31 | -6 | 14 | 4
Cc1ccc(/C=C2/CNC/C(=C/c3ccc(C)cc3)C2=O)cc1 | 8 | -1 | 96* | 2 | 2 | 100* | 94*
